In brackets after ≈: the same amount, converted by molar mass.
Experiments:
Format in all cases: functional
[1] = system: Mycobacterium tuberculosis; assay: Antimycobacterial activity against Mycobacterium tuberculosis H37Rv 331/88 after 14 days; conditions: H37Rv 331/88, 336 h
[2] = system: Mycobacterium tuberculosis; assay: Antimycobacterial activity against Mycobacterium tuberculosis H37Rv 331/88 after 21 days; conditions: H37Rv 331/88, 504 h
Mycobacterium avium [3] = assay: Antimycobacterial activity against Mycobacterium avium 330/80 after 14 days; conditions: 330/80, 336 h
Mycobacterium avium [4] = assay: Antimycobacterial activity against Mycobacterium avium 330/80 after 21 days; conditions: 330/80, 504 h
Mycobacterium kansasii [5] = assay: Antimycobacterial activity against Mycobacterium kansasii 235/80 after 7 days; conditions: 235/80, 168 h
In short: (§1)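 Šula's semisynthetic medium micromethod at 37 °C, read after 7, 14 and 21 days. The 1.0 McFarland suspension was diluted 10^-4. MIC determined. 6509/96 is a clinical isolate.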

Mycobacterium kansasii [6] = assay: Antimycobacterial activity against Mycobacterium kansasii 235/80 after 14 days; conditions: 235/80, 336 h; in short: as §1
Mycobacterium kansasii [7] = assay: Antimycobacterial activity against Mycobacterium kansasii 235/80 after 21 days; conditions: 235/80, 504 h; in short: as §1
Mycobacterium kansasii [8] = assay: Antimycobacterial activity against Mycobacterium kansasii 6509/96 after 7 days; conditions: 6509/96, 168 h; in short: as §1
Mycobacterium kansasii [9] = assay: Antimycobacterial activity against Mycobacterium kansasii 6509/96 after 14 days; conditions: 6509/96, 336 h; in short: as §1
Mycobacterium kansasii [10] = assay: Antimycobacterial activity against Mycobacterium kansasii 6509/96 after 21 days; conditions: 6509/96, 504 h; in short: as §1
Staphylococcus aureus [11] = assay: Antibacterial activity against Staphylococcus aureus CCM 4516/08 after 24 hrs by microdilution broth method; conditions: CCM 4516/08, 24 h
Staphylococcus aureus [12] = assay: Antibacterial activity against Staphylococcus aureus CCM 4516/08 after 48 hrs by microdilution broth method; conditions: CCM 4516/08, 48 h
Staphylococcus aureus [13] = assay: Antibacterial activity against methicillin-resistant Staphylococcus aureus H 5996/08 after 24 hrs by microdilution broth method; conditions: H 5996/08, 24 h
Staphylococcus aureus [14] = assay: Antibacterial activity against methicillin-resistant Staphylococcus aureus H 5996/08 after 48 hrs by microdilution broth method; conditions: H 5996/08, 48 h
[15] = system: Staphylococcus epidermidis; assay: Antibacterial activity against Staphylococcus epidermidis H 6966/08 after 24 hrs by microdilution broth method; conditions: H 6966/08, 24 h
In short: (§2)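 Mueller-Hinton broth microdilution (modified M07-A07), pH 7.4 (±0.2). Compounds dissolved in DMSO, tested at final 500 to 0.49 µmol/L. Inoculum in sterile water matched to 0.5 McFarland. Incubated in the dark, humid atmosphere, 35 °C, read at 24 and 48 h visually and at 540 nm. MIC taken as ≥95% growth reduction (IC95) versus control.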

[16] = system: Staphylococcus epidermidis; assay: Antibacterial activity against Staphylococcus epidermidis H 6966/08 after 48 hrs by microdilution broth method; conditions: H 6966/08, 48 h; in short: as §2
Enterococcus sp. [17] = assay: Antibacterial activity against Enterococcus sp. J 14365/08 after 24 hrs by microdilution broth method; conditions: J 14365/08, 24 h; in short: as §2
Enterococcus sp. [18] = assay: Antibacterial activity against Enterococcus sp. J 14365/08 after 48 hrs by microdilution broth method; conditions: J 14365/08, 48 h; in short: as §2
Escherichia coli [19] = assay: Antibacterial activity against Escherichia coli CCM4517 after 24 hrs by microdilution broth method; conditions: CCM4517, 24 h; in short: as §2
Escherichia coli [20] = assay: Antibacterial activity against Escherichia coli CCM4517 after 48 hrs by microdilution broth method; conditions: CCM4517, 48 h; in short: as §2
Klebsiella pneumoniae [21] = assay: Antibacterial activity against Klebsiella pneumoniae D 11750/08 after 24 hrs by microdilution broth method; conditions: D 11750/08, 24 h; in short: as §2
Klebsiella pneumoniae [22] = assay: Antibacterial activity against Klebsiella pneumoniae D 11750/08 after 48 hrs by microdilution broth method; conditions: D 11750/08, 48 h; in short: as §2
Klebsiella pneumoniae [23] = assay: Antibacterial activity against ESBL-positive Klebsiella pneumoniae J 14368/08 after 24 hrs by microdilution broth method; conditions: J 14368/08, 24 h; in short: as §2
Klebsiella pneumoniae [24] = assay: Antibacterial activity against ESBL-positive Klebsiella pneumoniae J 14368/08 after 48 hrs by microdilution broth method; conditions: J 14368/08, 48 h; in short: as §2
Pseudomonas aeruginosa [25] = assay: Antibacterial activity against Pseudomonas aeruginosa CCM 1961 after 24 hrs by microdilution broth method; conditions: CCM 1961, 24 h; in short: as §2
Pseudomonas aeruginosa [26] = assay: Antibacterial activity against Pseudomonas aeruginosa CCM 1961 after 48 hrs by microdilution broth method; conditions: CCM 1961, 48 h; in short: as §2
Candida albicans [27] = assay: Antifungal activity against Candida albicans ATCC 44859 after 24 hrs by microdilution broth method; conditions: ATCC 44859, 24 h
In short: (§3)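 CLSI M27-A3 broth microdilution in RPMI 1640 with glutamine, buffered to pH 7.0 with MOPS; DMSO diluent. Yeast inoculum 5 × 10^3 ± 0.2 CFU/mL. Moulds grown on Sabouraud agar 3–10 days before spore harvest, final inoculum 0.5-5 × 10^4 CFU/mL, checked in a Bürker chamber. Incubated dark, humid, 35 °C, read at 24 and 48 h visually and at 540 nm. MIC taken as ≥80% (yeasts) or ≥50% (filamentous) growth reduction versus control.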

Candida albicans [28] = assay: Antifungal activity against Candida albicans ATCC 44859 after 48 hrs by microdilution broth method; conditions: ATCC 44859, 48 h; in short: as §3
Candida tropicalis [29] = assay: Antifungal activity against Candida tropicalis 156 after 24 hrs by microdilution broth method; conditions: Candida tropicalis, 156, 24 h; in short: as §3
Candida tropicalis [30] = assay: Antifungal activity against Candida tropicalis 156 after 48 hrs by microdilution broth method; conditions: Candida tropicalis, 156, 48 h; in short: as §3
Pichia kudriavzevii [31] = assay: Antifungal activity against Candida krusei E28 after 24 hrs by microdilution broth method; conditions: E28, 24 h; in short: as §3
Pichia kudriavzevii [32] = assay: Antifungal activity against Candida krusei E28 after 48 hrs by microdilution broth method; conditions: E28, 48 h; in short: as §3
Nakaseomyces glabratus [33] = assay: Antifungal activity against Candida glabrata 20/I after 24 hrs by microdilution broth method; in short: as §3
Nakaseomyces glabratus [34] = assay: Antifungal activity against Candida glabrata 20/I after 48 hrs by microdilution broth method; in short: as §3
Trichosporon asahii [35] = assay: Antifungal activity against Trichosporon asahii 1188 after 24 hrs by microdilution broth method; conditions: Trichosporon asahii, 1188, 24 h; in short: as §3
Trichosporon asahii [36] = assay: Antifungal activity against Trichosporon asahii 1188 after 48 hrs by microdilution broth method; conditions: Trichosporon asahii, 1188, 48 h; in short: as §3
Aspergillus fumigatus [37] = assay: Antifungal activity against Aspergillus fumigatus 231 after 24 hrs by microdilution broth method; conditions: Aspergillus fumigatus, 231, 24 h; in short: as §3
Aspergillus fumigatus [38] = assay: Antifungal activity against Aspergillus fumigatus 231 after 48 hrs by microdilution broth method; conditions: Aspergillus fumigatus, 231, 48 h; in short: as §3
Lichtheimia corymbifera [39] = assay: Antifungal activity against Absidia corymbifera 272 after 24 hrs by microdilution broth method; conditions: Lichtheimia corymbifera, 272, 24 h; in short: as §3
Lichtheimia corymbifera [40] = assay: Antifungal activity against Absidia corymbifera 272 after 48 hrs by microdilution broth method; conditions: Lichtheimia corymbifera, 272, 48 h; in short: as §3
[41] = system: Trichophyton mentagrophytes; assay: Antifungal activity against Trichophyton mentagrophytes 445 after 24 hrs by microdilution broth method; conditions: Trichophyton mentagrophytes, 445, 24 h
[42] = system: Trichophyton mentagrophytes; assay: Antifungal activity against Trichophyton mentagrophytes 445 after 48 hrs by microdilution broth method; conditions: Trichophyton mentagrophytes, 445, 48 h

SMILES: O=C(Nc1cccc(I)c1)c1ccc([N+](=O)[O-])cc1O
- MIC [1]: 16 µM (≈ 6.15 µg/mL)
- MIC [2]: 16 µM (≈ 6.15 µg/mL)
- MIC (Mycobacterium avium [3]): 32 µM (≈ 12.3 µg/mL)
- MIC (Mycobacterium avium [4]): 62.5 µM (≈ 24 µg/mL)
- MIC (Mycobacterium kansasii [5]): 8 µM (≈ 3.07 µg/mL)
- MIC (Mycobacterium kansasii [6]): 16 µM (≈ 6.15 µg/mL)
- MIC (Mycobacterium kansasii [7]): 16 µM (≈ 6.15 µg/mL)
- MIC (Mycobacterium kansasii [8]): 16 µM (≈ 6.15 µg/mL)
- MIC (Mycobacterium kansasii [9]): 16 µM (≈ 6.15 µg/mL)
- MIC (Mycobacterium kansasii [10]): 16 µM (≈ 6.15 µg/mL)
- MIC (Staphylococcus aureus [11]): 3.9 µM (≈ 1.5 µg/mL)
- MIC (Staphylococcus aureus [12]): 3.9 µM (≈ 1.5 µg/mL)
- MIC (Staphylococcus aureus [13]): 3.9 µM (≈ 1.5 µg/mL)
- MIC (Staphylococcus aureus [14]): 3.9 µM (≈ 1.5 µg/mL)
- MIC [15]: 15.6 µM (≈ 6 µg/mL)
- MIC [16]: 15.6 µM (≈ 6 µg/mL)
- MIC (Enterococcus sp. [17]): > 500 µM
- MIC (Enterococcus sp. [18]): > 500 µM
- MIC (Escherichia coli [19]): > 500 µM
- MIC (Escherichia coli [20]): > 500 µM
- MIC (Klebsiella pneumoniae [21]): > 500 µM
- MIC (Klebsiella pneumoniae [22]): > 500 µM
- MIC (Klebsiella pneumoniae [23]): > 500 µM
- MIC (Klebsiella pneumoniae [24]): > 500 µM
- MIC (Pseudomonas aeruginosa [25]): > 500 µM
- MIC (Pseudomonas aeruginosa [26]): > 500 µM
- MIC (Candida albicans [27]): > 500 µM
- MIC (Candida albicans [28]): > 500 µM
- MIC (Candida tropicalis [29]): > 500 µM
- MIC (Candida tropicalis [30]): > 500 µM
- MIC (Pichia kudriavzevii [31]): > 500 µM
- MIC (Pichia kudriavzevii [32]): > 500 µM
- MIC (Nakaseomyces glabratus [33]): > 500 µM
- MIC (Nakaseomyces glabratus [34]): > 500 µM
- MIC (Trichosporon asahii [35]): > 500 µM
- MIC (Trichosporon asahii [36]): > 500 µM
- MIC (Aspergillus fumigatus [37]): > 500 µM
- MIC (Aspergillus fumigatus [38]): > 500 µM
- MIC (Lichtheimia corymbifera [39]): > 500 µM
- MIC (Lichtheimia corymbifera [40]): > 500 µM
- MIC [41]: > 500 µM
- MIC [42]: > 500 µM

SMILES: O=C(Nc1cccc(Br)c1)c1ccc([N+](=O)[O-])cc1O
- MIC [1]: 16 µM (≈ 5.39 µg/mL)
- MIC [2]: 16 µM (≈ 5.39 µg/mL)
- MIC (Mycobacterium avium [3]): 32 µM (≈ 10.8 µg/mL)
- MIC (Mycobacterium avium [4]): 62.5 µM (≈ 21.1 µg/mL)
- MIC (Mycobacterium kansasii [5]): 8 µM (≈ 2.7 µg/mL)
- MIC (Mycobacterium kansasii [6]): 16 µM (≈ 5.39 µg/mL)
- MIC (Mycobacterium kansasii [7]): 16 µM (≈ 5.39 µg/mL)
- MIC (Mycobacterium kansasii [8]): 16 µM (≈ 5.39 µg/mL)
- MIC (Mycobacterium kansasii [9]): 16 µM (≈ 5.39 µg/mL)
- MIC (Mycobacterium kansasii [10]): 16 µM (≈ 5.39 µg/mL)
- MIC (Staphylococcus aureus [11]): 3.9 µM (≈ 1.31 µg/mL)
- MIC (Staphylococcus aureus [12]): 3.9 µM (≈ 1.31 µg/mL)
- MIC (Staphylococcus aureus [13]): 3.9 µM (≈ 1.31 µg/mL)
- MIC (Staphylococcus aureus [14]): 3.9 µM (≈ 1.31 µg/mL)
- MIC [15]: 3.9 µM (≈ 1.31 µg/mL)
- MIC [16]: 3.9 µM (≈ 1.31 µg/mL)
- MIC (Enterococcus sp. [17]): 500 µM (≈ 169 µg/mL)
- MIC (Enterococcus sp. [18]): 500 µM (≈ 169 µg/mL)
- MIC (Escherichia coli [19]): 500 µM (≈ 169 µg/mL)
- MIC (Escherichia coli [20]): > 500 µM
- MIC (Klebsiella pneumoniae [21]): 500 µM (≈ 169 µg/mL)
- MIC (Klebsiella pneumoniae [22]): 500 µM (≈ 169 µg/mL)
- MIC (Klebsiella pneumoniae [23]): 500 µM (≈ 169 µg/mL)
- MIC (Klebsiella pneumoniae [24]): 500 µM (≈ 169 µg/mL)
- MIC (Pseudomonas aeruginosa [25]): > 500 µM
- MIC (Pseudomonas aeruginosa [26]): > 500 µM
- MIC (Candida albicans [27]): > 500 µM
- MIC (Candida albicans [28]): > 500 µM
- MIC (Candida tropicalis [29]): > 500 µM
- MIC (Candida tropicalis [30]): > 500 µM
- MIC (Pichia kudriavzevii [31]): 62.5 µM (≈ 21.1 µg/mL)
- MIC (Pichia kudriavzevii [32]): 250 µM (≈ 84.3 µg/mL)
- MIC (Nakaseomyces glabratus [33]): > 500 µM
- MIC (Nakaseomyces glabratus [34]): > 500 µM
- MIC (Trichosporon asahii [35]): 31.2 µM (≈ 10.5 µg/mL)
- MIC (Trichosporon asahii [36]): 125 µM (≈ 42.1 µg/mL)
- MIC (Aspergillus fumigatus [37]): > 500 µM
- MIC (Aspergillus fumigatus [38]): > 500 µM
- MIC (Lichtheimia corymbifera [39]): 250 µM (≈ 84.3 µg/mL)
- MIC (Lichtheimia corymbifera [40]): 500 µM (≈ 169 µg/mL)
- MIC [41]: 62.5 µM (≈ 21.1 µg/mL)
- MIC [42]: 250 µM (≈ 84.3 µg/mL)

Source: ChEMBL document CHEMBL3627671, “Novel derivatives of nitro-substituted salicylic acids: Synthesis, antimicrobial activity and cytotoxicity” (Bioorg Med Chem, 2015)
